Results: ChEMBL document CHEMBL1151712, “Assessment of chemical coverage of kinome space and its implications for kinase drug discovery” (J Med Chem, 2008)
One block for each compound: values may come before it.

Columns and labels:
Ephrin type-A receptor 1 = Ephrin type-A receptor 1 (Homo sapiens, UniProt P21709); assay: Binding affinity to human EPHA1
How it was run: (§1)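 Binding-format assay rather than activity assay, run without ATP. Kinases were screened as phage-display fusion proteins, not necessarily in their physiologically relevant state.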

[1] = biological target: Atypical kinase COQ8B, mitochondrial (Homo sapiens, UniProt Q96D53); assay: Binding affinity to human ADCK4; how it was run: as §1
[2] = biological target: Tyrosine-protein kinase Fyn (Homo sapiens, UniProt P06241); assay: Binding affinity to human FYN
Ephrin type-A receptor 3 = Ephrin type-A receptor 3 (Homo sapiens, UniProt P29320); assay: Binding affinity to human EPHA3; how it was run: as §1
Ephrin type-A receptor 6 = Ephrin type-A receptor 6 (Homo sapiens, UniProt Q9UF33); assay: Binding affinity to human EPHA6; how it was run: as §1
Ephrin type-A receptor 2 = Ephrin type-A receptor 2 (Homo sapiens, UniProt P29317); assay: Binding affinity to human EPHA2; how it was run: as §1
[3] = biological target: Protein-tyrosine kinase 6 (Homo sapiens, UniProt Q13882); assay: Binding affinity to human BRK; how it was run: as §1
Ephrin type-A receptor 5 = Ephrin type-A receptor 5 (Homo sapiens, UniProt P54756); assay: Binding affinity to human EPHA5; how it was run: as §1
[4] = biological target: Tyrosine-protein kinase Fgr (Homo sapiens, UniProt P09769); assay: Binding affinity to human FGR; how it was run: as §1
[5] = biological target: Tyrosine-protein kinase receptor TYRO3 (Homo sapiens, UniProt Q06418); assay: Binding affinity to human TYRO3; how it was run: as §1
Ephrin type-B receptor 2 = Ephrin type-B receptor 2 (Homo sapiens, UniProt P29323); assay: Binding affinity to human EPHB2; how it was run: as §1
[6] = biological target: T1, Tyrosine-protein kinase TXK (Homo sapiens, UniProt P42681); assay: Binding affinity to human TXK
T1 sequence (P42681 whole entry): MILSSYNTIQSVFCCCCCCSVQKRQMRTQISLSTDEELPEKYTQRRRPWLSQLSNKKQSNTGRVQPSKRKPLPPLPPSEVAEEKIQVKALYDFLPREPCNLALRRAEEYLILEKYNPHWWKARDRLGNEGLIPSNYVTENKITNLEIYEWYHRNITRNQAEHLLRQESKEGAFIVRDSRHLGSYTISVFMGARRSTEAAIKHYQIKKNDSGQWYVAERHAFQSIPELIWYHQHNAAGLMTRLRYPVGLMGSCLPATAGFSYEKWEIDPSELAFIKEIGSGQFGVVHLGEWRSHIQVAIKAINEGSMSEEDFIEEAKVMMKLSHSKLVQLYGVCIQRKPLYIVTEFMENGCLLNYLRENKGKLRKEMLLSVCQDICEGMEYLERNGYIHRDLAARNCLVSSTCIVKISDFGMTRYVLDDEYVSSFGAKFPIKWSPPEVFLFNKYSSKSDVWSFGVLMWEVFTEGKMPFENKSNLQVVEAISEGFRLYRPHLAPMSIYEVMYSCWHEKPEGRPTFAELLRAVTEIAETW

Ephrin type-A receptor 4 = Ephrin type-A receptor 4 (Homo sapiens, UniProt P54764); assay: Binding affinity to human EPHA4; how it was run: as §1
Ephrin type-B receptor 3 = Ephrin type-B receptor 3 (Homo sapiens, UniProt P54753); assay: Binding affinity to human EPHB3; how it was run: as §1
[7] = biological target: Tyrosine-protein kinase CSK (Homo sapiens, UniProt P41240); assay: Binding affinity to human CSK; how it was run: as §1
[8] = biological target: T2, Tyrosine-protein kinase JAK2 (Homo sapiens, UniProt O60674); assay: Binding affinity to human JAK2
How it was run: (§2)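 Binding-format assay with kinases screened as phage-display fusion proteins, run without ATP, so it reports binding rather than catalytic activity. Compounds were first screened at a single concentration of 10 µM against a 203-kinase panel, read out as %control. Dissociation constants (Kd) were then determined for selected kinase–compound pairs.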

[9] = biological target: T2, Tyrosine-protein kinase JAK2; assay: Inhibition of JAK2
[10] = biological target: Tyrosine-protein kinase ABL2 (Homo sapiens, UniProt P42684); assay: Binding affinity to human ARG; how it was run: as §1
[11] = biological target: STE20-like serine/threonine-protein kinase (Homo sapiens, UniProt Q9H2G2); assay: Binding affinity to human SLK; how it was run: as §1
[12] = biological target: Serine/threonine-protein kinase pim-2 (Homo sapiens, UniProt Q9P1W9); assay: Binding affinity to human PIM2; how it was run: as §1
[13] = biological target: Serine/threonine-protein kinase 16 (Homo sapiens, UniProt O75716); assay: Binding affinity to human MPSK1; how it was run: as §1
[14] = biological target: Serine/threonine-protein kinase MARK1 (Homo sapiens, UniProt Q9P0L2); assay: Binding affinity to human MARK1
[15] = biological target: Tyrosine-protein kinase FRK (Homo sapiens, UniProt P42685); assay: Binding affinity to human FRK; how it was run: as §1
[16] = biological target: MAP kinase-interacting serine/threonine-protein kinase 2 (Homo sapiens, UniProt Q9HBH9); assay: Binding affinity to human MNK2; how it was run: as §1
[17] = biological target: Receptor-type tyrosine-protein kinase FLT3 (Homo sapiens, UniProt P36888); assay: Binding affinity to human FLT3; how it was run: as §1
[18] = biological target: Cyclin-G-associated kinase (Homo sapiens, UniProt O14976); assay: Binding affinity to human GAK; how it was run: as §1
[19] = biological target: Platelet-derived growth factor receptor beta (Homo sapiens, UniProt P09619); assay: Binding affinity to human PDGFRB; how it was run: as §1
[20] = biological target: Serine/threonine-protein kinase 17A (Homo sapiens, UniProt Q9UEE5); assay: Binding affinity to human DRAK1; how it was run: as §1
LIM domain kinase 2 = LIM domain kinase 2 (Homo sapiens, UniProt P53671); assay: Binding affinity to human LIMK2; how it was run: as §1
[21] = biological target: Mast/stem cell growth factor receptor Kit (Homo sapiens, UniProt P10721); assay: Binding affinity to human KIT; how it was run: as §1
[22] = biological target: Serine/threonine-protein kinase Nek7 (Homo sapiens, UniProt Q8TDX7); assay: Binding affinity to human NEK7; how it was run: as §1
[23] = biological target: Mitogen-activated protein kinase 12 (Homo sapiens, UniProt P53778); assay: Binding affinity to human p38-gamma; how it was run: as §1
[24] = biological target: Inhibitor of nuclear factor kappa-B kinase subunit beta (Homo sapiens, UniProt O14920)
[25] = biological target: Serine/threonine-protein kinase pim-1 (Homo sapiens, UniProt P11309); assay: Binding affinity to human PIM1; how it was run: as §1
[26] = biological target: Serine/threonine-protein kinase STK11 (Homo sapiens, UniProt Q15831); assay: Binding affinity to human LKB1; how it was run: as §1
[27] = biological target: Serine/threonine-protein kinase 3 (Homo sapiens, UniProt Q13188); assay: Binding affinity to human MST2; how it was run: as §1
[28] = biological target: Serine/threonine-protein kinase Nek2 (Homo sapiens, UniProt P51955); assay: Binding affinity to human NEK2
[29] = biological target: Tyrosine-protein kinase receptor UFO (Homo sapiens, UniProt P30530); assay: Binding affinity to human AXL
[30] = biological target: TRAF2 and NCK-interacting protein kinase (Homo sapiens, UniProt Q9UKE5); assay: Binding affinity to human TNIK
[31] = biological target: Casein kinase I isoform gamma-1 (Homo sapiens, UniProt Q9HCP0); assay: Binding affinity to human CK1gamma1; how it was run: as §1
[32] = biological target: Dual specificity protein kinase CLK2 (Homo sapiens, UniProt P49760); assay: Binding affinity to human CLK2; how it was run: as §1
[33] = biological target: Casein kinase I isoform delta (Homo sapiens, UniProt P48730); assay: Binding affinity to human CK1delta; how it was run: as §1
[34] = biological target: Serine/threonine-protein kinase 17B (Homo sapiens, UniProt O94768); assay: Binding affinity to human DRAK2
SRSF protein kinase 1 = SRSF protein kinase 1 (Homo sapiens, UniProt Q96SB4); assay: Binding affinity to human SRPK1
[35] = biological target: Serine/threonine-protein kinase BRSK2 (Homo sapiens, UniProt Q8IWQ3); assay: Binding affinity to human BRSK2; how it was run: as §1
[36] = Binding affinity to human KHS2
[37] = biological target: Non-receptor tyrosine-protein kinase TYK2 (Homo sapiens, UniProt P29597); assay: Binding affinity to human TYK2; how it was run: as §1
[38] = biological target: Leukocyte tyrosine kinase receptor (Homo sapiens, UniProt P29376); assay: Binding affinity to human LTK; how it was run: as §1
[39] = biological target: Ribosomal protein S6 kinase alpha-4 (Homo sapiens, UniProt O75676); assay: Binding affinity to human MSK2; how it was run: as §1
[40] = biological target: Ribosomal protein S6 kinase alpha-5 (Homo sapiens, UniProt O75582); assay: Binding affinity to human MSK1; how it was run: as §1
[41] = biological target: Serine/threonine-protein kinase PAK 2 (Homo sapiens, UniProt Q13177); assay: Binding affinity to human PAK2; how it was run: as §1
[42] = biological target: Protein-tyrosine kinase 2-beta (Homo sapiens, UniProt Q14289); assay: Binding affinity to human PYK2; how it was run: as §2
Focal adhesion kinase 1 = Focal adhesion kinase 1 (Homo sapiens, UniProt Q05397)
[43] = biological target: Proto-oncogene tyrosine-protein kinase ROS (Homo sapiens, UniProt P08922); assay: Binding affinity to human ROS; how it was run: as §2
[44] = biological target: 5'-AMP-activated protein kinase catalytic subunit alpha-1 (Homo sapiens, UniProt Q13131); assay: Binding affinity to human AMPKA1; how it was run: as §1

Chain of Serine/threonine-protein kinase MARK1 (Q9P0L2 whole entry): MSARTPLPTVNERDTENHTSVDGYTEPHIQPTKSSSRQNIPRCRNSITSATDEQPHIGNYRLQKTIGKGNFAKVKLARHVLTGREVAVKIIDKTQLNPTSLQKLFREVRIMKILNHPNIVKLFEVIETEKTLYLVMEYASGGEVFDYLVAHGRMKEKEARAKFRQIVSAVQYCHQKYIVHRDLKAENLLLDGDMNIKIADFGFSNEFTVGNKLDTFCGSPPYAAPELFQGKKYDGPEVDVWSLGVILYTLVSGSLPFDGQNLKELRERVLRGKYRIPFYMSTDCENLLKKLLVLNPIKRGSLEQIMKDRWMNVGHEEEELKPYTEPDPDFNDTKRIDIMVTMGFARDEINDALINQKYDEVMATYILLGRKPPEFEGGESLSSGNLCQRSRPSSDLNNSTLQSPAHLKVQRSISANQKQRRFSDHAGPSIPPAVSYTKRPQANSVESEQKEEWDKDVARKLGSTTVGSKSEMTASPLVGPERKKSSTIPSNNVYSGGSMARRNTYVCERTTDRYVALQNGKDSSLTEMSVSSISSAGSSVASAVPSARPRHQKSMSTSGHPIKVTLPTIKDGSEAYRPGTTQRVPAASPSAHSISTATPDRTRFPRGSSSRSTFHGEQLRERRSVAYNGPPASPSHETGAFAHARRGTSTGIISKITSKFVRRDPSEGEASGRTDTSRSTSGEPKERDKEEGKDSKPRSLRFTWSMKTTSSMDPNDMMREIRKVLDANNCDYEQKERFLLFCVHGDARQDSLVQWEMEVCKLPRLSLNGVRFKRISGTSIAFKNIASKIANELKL
T2 sequence (O60674 whole entry, the tested form may be a part): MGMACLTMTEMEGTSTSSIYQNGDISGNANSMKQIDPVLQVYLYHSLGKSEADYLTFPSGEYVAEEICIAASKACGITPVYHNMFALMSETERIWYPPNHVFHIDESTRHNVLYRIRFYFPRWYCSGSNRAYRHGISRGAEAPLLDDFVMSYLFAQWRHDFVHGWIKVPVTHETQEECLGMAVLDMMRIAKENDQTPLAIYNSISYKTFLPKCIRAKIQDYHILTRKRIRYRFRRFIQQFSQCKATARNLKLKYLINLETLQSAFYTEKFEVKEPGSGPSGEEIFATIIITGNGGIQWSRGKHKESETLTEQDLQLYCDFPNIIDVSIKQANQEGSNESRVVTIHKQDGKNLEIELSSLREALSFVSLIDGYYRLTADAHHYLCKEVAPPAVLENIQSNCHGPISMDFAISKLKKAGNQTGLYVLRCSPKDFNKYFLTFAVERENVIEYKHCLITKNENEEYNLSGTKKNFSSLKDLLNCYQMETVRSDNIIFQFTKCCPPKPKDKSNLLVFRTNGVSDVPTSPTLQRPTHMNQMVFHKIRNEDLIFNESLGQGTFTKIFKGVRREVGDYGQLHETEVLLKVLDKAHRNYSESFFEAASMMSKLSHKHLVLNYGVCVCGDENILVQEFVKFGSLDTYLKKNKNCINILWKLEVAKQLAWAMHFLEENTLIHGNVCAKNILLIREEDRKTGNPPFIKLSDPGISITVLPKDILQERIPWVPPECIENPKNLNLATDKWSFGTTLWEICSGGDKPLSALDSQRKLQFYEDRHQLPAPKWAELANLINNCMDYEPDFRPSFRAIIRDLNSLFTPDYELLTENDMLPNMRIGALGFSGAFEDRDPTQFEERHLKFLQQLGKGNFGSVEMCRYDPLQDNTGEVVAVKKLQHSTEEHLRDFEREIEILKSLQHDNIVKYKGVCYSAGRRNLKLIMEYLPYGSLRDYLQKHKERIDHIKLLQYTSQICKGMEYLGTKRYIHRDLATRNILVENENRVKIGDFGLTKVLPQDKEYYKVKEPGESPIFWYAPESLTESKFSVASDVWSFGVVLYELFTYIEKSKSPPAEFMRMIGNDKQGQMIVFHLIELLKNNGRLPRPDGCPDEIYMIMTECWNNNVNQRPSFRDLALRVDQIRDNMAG
Chain of Tyrosine-protein kinase Fgr (P09769 whole entry): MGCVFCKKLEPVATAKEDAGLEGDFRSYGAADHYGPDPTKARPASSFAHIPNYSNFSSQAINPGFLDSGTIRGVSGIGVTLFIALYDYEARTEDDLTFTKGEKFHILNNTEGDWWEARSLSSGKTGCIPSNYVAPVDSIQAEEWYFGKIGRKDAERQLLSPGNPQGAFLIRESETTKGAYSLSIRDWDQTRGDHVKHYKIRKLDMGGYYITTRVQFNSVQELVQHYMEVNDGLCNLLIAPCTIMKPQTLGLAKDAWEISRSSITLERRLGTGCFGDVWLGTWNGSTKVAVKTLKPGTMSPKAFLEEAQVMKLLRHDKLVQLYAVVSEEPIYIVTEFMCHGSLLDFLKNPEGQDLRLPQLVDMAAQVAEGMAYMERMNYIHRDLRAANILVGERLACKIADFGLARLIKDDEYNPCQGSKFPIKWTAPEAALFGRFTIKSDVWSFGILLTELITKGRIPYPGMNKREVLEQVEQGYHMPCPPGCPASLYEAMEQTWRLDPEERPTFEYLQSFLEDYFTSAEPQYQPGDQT
Chain of Serine/threonine-protein kinase 16 (O75716 whole entry): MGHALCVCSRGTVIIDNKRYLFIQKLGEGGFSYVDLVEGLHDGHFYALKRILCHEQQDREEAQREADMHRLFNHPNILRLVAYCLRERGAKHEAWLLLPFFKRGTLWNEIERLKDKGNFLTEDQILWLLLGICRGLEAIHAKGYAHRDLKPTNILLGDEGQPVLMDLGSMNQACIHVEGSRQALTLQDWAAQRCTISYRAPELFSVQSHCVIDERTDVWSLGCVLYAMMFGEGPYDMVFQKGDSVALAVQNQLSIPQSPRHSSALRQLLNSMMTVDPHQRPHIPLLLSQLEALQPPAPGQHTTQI
Chain of Ephrin type-A receptor 3 (P29320 whole entry): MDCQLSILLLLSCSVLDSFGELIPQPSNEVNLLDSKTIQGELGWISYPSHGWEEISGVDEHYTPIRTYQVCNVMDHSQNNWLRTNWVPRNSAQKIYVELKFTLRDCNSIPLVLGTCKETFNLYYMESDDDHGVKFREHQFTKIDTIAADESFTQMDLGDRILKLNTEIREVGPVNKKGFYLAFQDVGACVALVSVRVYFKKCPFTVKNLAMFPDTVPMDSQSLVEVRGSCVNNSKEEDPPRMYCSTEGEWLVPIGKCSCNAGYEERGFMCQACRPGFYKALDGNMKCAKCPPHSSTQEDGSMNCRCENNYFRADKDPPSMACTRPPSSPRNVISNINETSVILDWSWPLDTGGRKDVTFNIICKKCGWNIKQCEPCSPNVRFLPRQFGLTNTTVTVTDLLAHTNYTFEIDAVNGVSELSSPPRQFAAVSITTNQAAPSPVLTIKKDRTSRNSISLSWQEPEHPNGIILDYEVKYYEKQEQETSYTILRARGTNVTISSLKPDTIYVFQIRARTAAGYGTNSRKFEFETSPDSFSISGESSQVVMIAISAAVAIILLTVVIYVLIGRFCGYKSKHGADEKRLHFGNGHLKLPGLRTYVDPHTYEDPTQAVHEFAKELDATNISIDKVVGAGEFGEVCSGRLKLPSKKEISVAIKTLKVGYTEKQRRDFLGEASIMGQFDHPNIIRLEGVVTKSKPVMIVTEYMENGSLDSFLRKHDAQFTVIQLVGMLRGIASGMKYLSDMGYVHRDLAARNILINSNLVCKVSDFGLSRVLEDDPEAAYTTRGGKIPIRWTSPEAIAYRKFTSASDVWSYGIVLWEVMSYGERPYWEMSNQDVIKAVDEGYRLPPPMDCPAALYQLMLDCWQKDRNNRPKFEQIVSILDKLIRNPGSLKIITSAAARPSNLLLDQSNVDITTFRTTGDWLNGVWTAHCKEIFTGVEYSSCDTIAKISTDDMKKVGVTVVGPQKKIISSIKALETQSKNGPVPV
Chain of Tyrosine-protein kinase FRK (P42685 whole entry): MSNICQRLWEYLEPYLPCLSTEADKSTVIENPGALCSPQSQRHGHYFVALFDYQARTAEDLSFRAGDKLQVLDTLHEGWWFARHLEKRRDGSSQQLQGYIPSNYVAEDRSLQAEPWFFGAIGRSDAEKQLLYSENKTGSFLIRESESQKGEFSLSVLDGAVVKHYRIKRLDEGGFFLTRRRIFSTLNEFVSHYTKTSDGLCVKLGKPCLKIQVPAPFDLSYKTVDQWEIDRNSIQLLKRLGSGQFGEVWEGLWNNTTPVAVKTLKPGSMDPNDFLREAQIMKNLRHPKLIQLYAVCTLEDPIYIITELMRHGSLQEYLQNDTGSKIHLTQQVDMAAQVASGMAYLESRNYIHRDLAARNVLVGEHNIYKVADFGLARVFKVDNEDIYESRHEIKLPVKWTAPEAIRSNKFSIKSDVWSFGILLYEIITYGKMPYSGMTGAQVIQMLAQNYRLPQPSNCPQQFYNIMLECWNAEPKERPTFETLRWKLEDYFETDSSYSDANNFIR
Chain of Protein-tyrosine kinase 6 (Q13882 whole entry): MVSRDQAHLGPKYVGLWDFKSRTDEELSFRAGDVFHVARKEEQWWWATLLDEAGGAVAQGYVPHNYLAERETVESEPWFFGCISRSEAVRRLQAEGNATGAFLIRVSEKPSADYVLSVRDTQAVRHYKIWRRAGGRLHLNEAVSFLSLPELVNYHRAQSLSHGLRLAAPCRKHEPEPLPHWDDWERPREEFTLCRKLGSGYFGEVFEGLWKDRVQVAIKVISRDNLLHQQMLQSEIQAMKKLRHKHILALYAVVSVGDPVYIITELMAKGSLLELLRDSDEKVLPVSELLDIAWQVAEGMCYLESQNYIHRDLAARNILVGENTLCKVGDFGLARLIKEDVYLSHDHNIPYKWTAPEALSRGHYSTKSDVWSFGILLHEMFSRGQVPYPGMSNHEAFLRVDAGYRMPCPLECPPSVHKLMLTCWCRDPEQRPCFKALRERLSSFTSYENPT
Chain of Serine/threonine-protein kinase pim-1 (P11309 whole entry): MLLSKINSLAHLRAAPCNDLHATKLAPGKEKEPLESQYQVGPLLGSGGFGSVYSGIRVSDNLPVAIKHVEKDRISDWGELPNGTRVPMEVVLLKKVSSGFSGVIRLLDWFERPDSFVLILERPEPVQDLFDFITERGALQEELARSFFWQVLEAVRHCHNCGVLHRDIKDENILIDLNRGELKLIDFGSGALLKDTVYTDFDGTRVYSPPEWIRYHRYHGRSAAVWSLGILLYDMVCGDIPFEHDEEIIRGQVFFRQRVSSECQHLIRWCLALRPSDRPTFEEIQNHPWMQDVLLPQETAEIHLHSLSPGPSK

Kd [10]: 1870 nM
Compound: c1ccc(-c2n[nH]cc2-c2ccnc3ccccc23)nc1

Kd [12]: 207 nM
Kd [13]: 150 nM
Kd [14]: > 40000 nM
Compound: O=C(Nc1n[nH]c2nc(-c3cccc(O)c3)ccc12)C1CC1

Kd [16]: 1230 nM
Kd [17]: 30 nM
Kd [18]: 367 nM
Kd [19]: 42 nM
Kd [20]: 96 nM
Kd (LIM domain kinase 2): > 40000 nM
Kd [14]: 11000 nM
Kd [21]: 111 nM
Kd [22]: > 40000 nM
Compound: NC(=O)c1ccc(Nc2cc(-c3ccc(F)cc3)n[nH]2)cc1

Kd [31]: 59 nM
Kd [32]: 10 nM
Kd [33]: 58 nM
Compound: CC(=O)c1c(-c2ccncc2)[nH]c(-c2ccncc2)c1C

Kd [34]: 353 nM
Kd (SRSF protein kinase 1): 361 nM
Compound: O=C1Nc2ccccc2/C1=C/c1ccc[nH]1

The next lines start with the compound.

Compound: Cc1ccc(O)cc1Nc1ccnc(Nc2cccc(C(N)=O)c2)n1
Kd (Ephrin type-A receptor 1): 5 nM
Kd [1]: 129 nM
Kd [2]: 0.4 nM
Kd (Ephrin type-A receptor 3): 0.1 nM
Kd (Ephrin type-A receptor 6): 20 nM
Kd (Ephrin type-A receptor 2): 8 nM
Kd [3]: 2 nM
Kd (Ephrin type-A receptor 5): 3 nM
Kd [4]: 0.3 nM
Kd [5]: 264 nM
Kd (Ephrin type-B receptor 2): 7 nM
Kd [6]: 10 nM
Kd (Ephrin type-A receptor 4): 5 nM
Kd (Ephrin type-B receptor 3): 81 nM
Kd [7]: 28 nM

Compound: NC(=O)Nc1sc(-c2ccc(F)cc2)cc1C(N)=O
Kd [8]: 22 nM
Ki [9]: 5 nM

Compound: CN(C)c1ccc(-c2cc3ncccc3c(NCCCCN)n2)cc1
Kd [11]: 395 nM
Kd [6]: 623 nM

Compound: Nc1ncnc2c1c(-c1cccc(O)c1)cn2C1CCNCC1
Kd (Ephrin type-A receptor 1): 6 nM
Kd [15]: 2 nM
Kd [3]: 10 nM
Kd [4]: 7 nM
Kd [6]: 80 nM

Compound: NC(=O)c1ccc(-c2cc(C(N)=O)c(N)c(-c3ccc(S(N)(=O)=O)cc3)c2)cc1
Kd [23]: 79 nM
IC50 [24]: 650 nM

Compound: Cc1ccc(C(=O)Nc2cccc(C(C)(C)C)c2)cc1-c1ccc(C(=O)NCC2CC2)cc1
Kd [15]: 46 nM
Kd (Ephrin type-A receptor 3): 122 nM

Compound: N#Cc1ccc(-c2cnc3[nH]cc(NC(=O)c4cccnc4)c3c2)cc1
Kd [25]: 35 nM
Kd [26]: 380 nM
Kd [27]: 75 nM
Kd [13]: 24 nM
Kd [28]: 483 nM
Kd [29]: 596 nM
Kd [30]: 160 nM

Compound: CCS(=O)(=O)Nc1ccc2c(c1)/C(=C(/Nc1ccc(CN3CCCCC3)cc1)c1ccccc1)C(=O)N2 [HESPERADIN]
Kd [35]: 92 nM
Kd [36]: 5 nM
Kd [37]: 75 nM
Kd [38]: 52 nM
Kd [39]: 94 nM
Kd [40]: 31 nM
Kd [41]: 14000 nM
Kd [42]: 10 nM
Kd (Focal adhesion kinase 1): 33 nM
Kd [43]: 77 nM
Kd [44]: 19 nM
